An excerpt weighted towards active compounds, which were near 2.6% of everything screened.
TAAR1 antag: human TAAR1 antagonists, primary screen, Fluo-8 calcium fluorescence, CHO RD-HGA16 cells; Trace amine-associated receptor 1 (Homo sapiens), Q96RJ0; antagonist; inhibition, % at 3 µM; hit rate 1.5% among 360,000;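 active means inhibition above a per-plate cutoff, the mean inhibition of test compounds on that plate plus 3 SD, cut at about 49% in these data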;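 further: 0% = DMSO plus EC80 beta-PEA response and 100% = DMSO alone without agonist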
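Test system: RD-HGA16 CHO cells with stable hTAAR1 and Gα16 / Probe or stimulus: EC80 β-phenethylamine stimulus / Times: seeding 17-24 h prior, 75-min 37 °C, 30-min RT dye loading / Detection: Fluo-8 calcium-sensitive fluorescence / Read-out basis: % inhibition scaled between DMSO and EC80 PEA controls / Repeats: singlicate, one well per test compound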
VLA-4 inh: inhibition in human VLA-4 binding assay, primary screen, VLA-4 allosteric modulator project, MLPCN library, flow cytometry, VLA-4 expressing cells. Integrin alpha-4 (Homo sapiens), P13612. inhibition, % (about 7 µM as worked out from the volumes in the protocol). ligand binding flow cytometry. hit rate 0.2% among 330,000; in the data active means inhibition above about 50%
TAAR1 ag: human TAAR1 agonists, primary screen, Fluo-8 calcium fluorescence, CHO RD-HGA16 cells | Trace amine-associated receptor 1 (Homo sapiens), Q96RJ0 | vehicle wells 0%, saturating PEA agonist 100% | activation, % at 3 µM | hit rate 0.99% among 360,000 | AID 624467, 2012;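 active means activation above the mean activation of all test compounds in the run plus 3 SD, cut at about 38% in these data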
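Test system: RD-HGA16 (CHO) cells co-expressing Gα16 and hTAAR1 / Benchmarks: DMSO vehicle as 0%, PEA at EC100 as 100% / Repeats: no replicates (n 1) / Measure: % activation from peak over basal fluorescence ratio, DMSO-to-PEA scaled / Timing: 17-24 h plating, Fluo-8 75 min 37 °C, 30 min RT / Technique: kinetic Fluo-8 calcium fluorescence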
Rce1 inh: yeast Rce1p protease inhibitors, primary screen, biochemical, fluorescence, cell-free homogeneous | CAAX prenyl protease 2 (Saccharomyces cerevisiae (strain ATCC 204508 / S288c)), Q03530 | yeast membranes, quenched prenylated peptide cleavage fluorescence | calls only | hit rate 0.27% among 290,000 | AID 2563, 2010;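 active means fall in fluorescence gain of 50% or more versus controls, with final raw signal at or below 3038400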;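 further: plate controls were neutral control wells for no effect and wells lacking membranes for full effect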
Platelet DG rel: inhibitors of platelet dense granule secretion, primary screen, cell-based, MLPCN, human platelets | human platelet-rich plasma, SFLLRN dense granule ATP release, luminescence | inhibition, %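 (compounds screened at 7.5 µM in platelet-rich plasma)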 | hit rate 0.22% among 300,000 | AID 1663, 2009;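 active means mean replicate score, as percent of positive control, at or above 50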
* hit, by the source's call; i = inactive; x = no result given; + = active, no number.

SMILES	TAAR1 antag	VLA-4 inh	TAAR1 ag	Rce1 inh	Platelet DG rel
O=C(NCc1ccccc1F)c1ccc(S(=O)(=O)N2CCCC2)cc1	20.6	x	1.9	x	x
O=C(/C=C/c1ccc(O)cc1)c1ccccc1	-1.6	4.2	-1.4	i	72.1*
O=C(O)c1cccc(N2C(=O)c3ccc(Oc4ccc(Cl)cc4)cc3C2=O)c1	2.3	0.3	10.4	i	3.7
CCOc1ccc(NC(=O)Cn2nnc(C(=O)NCc3ccc4c(c3)OCO4)c2N)cc1	-17.6	19.7	2.1	i	16.4
O=C(COC(=O)c1ccccc1Cc1ccccc1)NC1CCS(=O)(=O)C1 (centres undefined)	-17.0	7.1	8.9	+	-0.4
COc1ccc(/C=C/C(=O)NCC(=O)N/N=C(/C)c2ccc(Cl)cc2)cc1	-13.6	16.2	0.1	i	-7.3
Cc1ccc(C(=O)N2NC(c3ccc(F)cc3)C3C(=O)N(c4ccc(C)cc4)C(=O)C32)cc1 (centres undefined)	5.7	-30.4	0.2	i	-8.3
COc1ccc(CNC(=O)c2cccc3c(-c4cccc(C(N)=O)c4)coc23)cc1OC	55.7*	x	21.0	x	x
CCC(Cc1ccccc1)NS(=O)(=O)c1c(C)nc2sccn2c1=O (centres undefined)	-10.8	-5.2	0.8	i	58.3*
O=S(=O)(Nc1ccc(-c2nc3ccccc3o2)cc1)c1ccccc1	-2.8	-18.4	17.4	i	2.6
Cc1ccc(C(=O)c2c3ccc(C(F)(F)F)cc3[n+]([O-])n2CCCC(N)=O)cc1	1.5	3.2	1.3	+	-0.5
CCN(CC(=O)Nc1ccccc1C(F)(F)F)C(=O)c1ccc2c(c1)NC(=O)C(C)S2 (centres undefined)	-7.8	x	8.2	x	x
CCOC(=O)Cc1n[nH]c(=O)c2ccccc12	2.1	2.6	8.6	i	-3.0
CC(=O)c1c(C)[nH]c(C(=O)OCc2ccc(Br)cc2)c1C	21.4	1.2	9.4	+	1.3
CC(=O)c1c(C)nc(-c2ccccc2)nc1N	7.1	-6.3	2.5	+	3.8
COc1cccc(N/C=C/C(=O)c2ccc(C)cc2)c1	8.2	14.2	1.2	i	24.4
CCCCNC(=O)c1nc(C2CCN(S(=O)(=O)c3ccc(C(F)(F)F)cc3)CC2)oc1-c1ccccc1	-10.0	x	1.7	x	x
CC(C)(C)OC(=O)C[C@@H]1C/C=C\C[C@@H](CC(=O)N(CCO)Cc2ccccc2)C(=O)NC[C@H](c2ccccc2)OC1=O	62.9*	-2.5	23.1	x	x
CC(C)(C)C(=O)C[n+]1ccc(C(N)=O)cc1	-17.9	6.7	3.9	+	2.8
O=C(CN1C(=O)C2CC=CCC2C1=O)Nc1nc(-c2ccc(F)cc2)cs1 (centres undefined)	51.1*	3.8	28.2	x	x
COc1ccc(/C=C2\N=C3CCCCCN3C2=O)cc1OC	2.7	-0.7	0.8	i	0.0
O=C(CN1CCCCC1)NC1CCc2cc3c(cc21)CCC3 (centres undefined)	-7.1	-3.0	1.3	i	5.4
COc1ccc(NS(=O)(=O)c2ccc(NC(=O)Cc3cccs3)cc2)cc1	14.8	18.3	41.0*	i	0.7
O=C(CN1C(=O)NC(CCc2ccccc2)C1=O)Nc1ccc(F)c(F)c1F (centres undefined)	19.4	14.2	44.3*	x	x
CCc1nc(Nc2ccc(N3CCN(C(C)=O)CC3)cc2)c2oc3ccccc3c2n1	39.0	3.7	11.5	+	-1.0
C[C@H]1CN([C@@H](C)CO)C(=O)c2cccc(NC(=O)Nc3ccc(C(F)(F)F)cc3)c2O[C@@H]1CN(C)Cc1ccc(Cl)c(Cl)c1	51.3*	4.0	15.2	x	x
O=C(CCSc1nnc(-c2ccco2)o1)Nc1ccc(Cl)cc1	-19.1	15.3	40.8*	i	-0.8
COc1cc(/C=N/n2cnnc2)ccc1OCc1ccc(C)cc1	-0.7	-17.6	0.9	i	62.5*
Cc1cccc(C(=O)N(CC(=O)Nc2sc(C)c(C)c2C(N)=O)C2CCCC2)c1	36.2	13.0	15.6	i	9.6
COC(=O)CCC[C@H]1CC2(C[C@H](CCCO[Si](C)(C)C(C)(C)C)N1C(=O)OC(C)(C)C)OCCO2	14.1	-3.9	-0.5	x	x

Assay outcomes as filed in PubChem.
